Here are results for eight compounds from ChEMBL document CHEMBL1141356, “Derrubone, an inhibitor of the Hsp90 protein folding machinery” (J Nat Prod, 2007).

Assay [1] in a line: Inhibition of Hsp90. Put shortly: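 Thermally denatured firefly luciferase refolded in rabbit reticulocyte lysate at room temperature. Run in triplicate and repeated at least twice; luminescence read with 10 s integration. IC50 is the concentration that cuts recovery of luciferase activity by 50% versus DMSO. Linearity checked by anti-luciferase Western blot over the time course.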

Assay [2] in a line: Effect on binding of Hsp90 to HR1 relative to control.
The species named for assay [3] is Oryctolagus cuniculus. The experiment in a line: Inhibition of Hsp90-dependent activation of heme-regulated Eif2-alpha kinase in heme-deficient rabbit reticulocyte lysate at 100 uM.
A short description of assay [4]: Inhibition of ATPase activity of bacterial DnaK at upto 400 uM. Put shortly: (§1)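 Intrinsic ATPase measured with purified chaperone (bovine Hsp70 or bacterial DnaK, 1 µM) and 1 mM ATP, 3 h at 37 °C, compound or DMSO. Malachite green-molybdate added, then quenched with 3% sodium citrate; absorbance read at 620 nm. Compound tested up to 400 µM. Result is % of solvent control, mean of triplicates.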

Assay [5] addresses T1, Heat shock protein HSP90 (Homo sapiens, UniProt P07900+P08238). The experiment in a line: Inhibition of Hsp90 in human MCF7 cells assessed as induction of Akt degradation after 36 hrs by Western blot analysis. It is filed as cell-based. In short, it runs like this:
(§2)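 MCF-7 cells grown in DMEM:Ham's F-12 (1:1) with nonessential amino acids, 2 mM L-glutamine, antibiotics and 10% FBS. Seeded at 1 × 10^6 per dish, attached overnight, treated with varying concentrations for 36 h at 37 °C, 5% CO2. Harvested for Western blot of client proteins. Controls were GA 500 nM and DMSO.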

In another assay the test system is MCF7. The experiment in a line: Antiproliferative activity against human MCF7 cells expressing ERalpha. It is filed as functional, cell-based. In short, it runs like this:
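MCF-7 cells (ERα-positive human breast cancer) grown in 1:1 DMEM:Ham's F-12 with nonessential amino acids, 2 mM L-glutamine, streptomycin, penicillin and 10% FBS at 37 °C, 5% CO2. Antiproliferative IC50 derived from three separate experiments, each run in triplicate.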

The target in assay [6] is T1, Heat shock protein HSP90. Description: Inhibition of Hsp90 in human SkBr3 cells assessed as induction of Her2 degradation by ELISA. It counts as cell-based. In short, it runs like this:
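SkBr3 cells seeded at 3000/well, attached overnight, then treated 24 h. Washed with ice-cold PBS/1% Tween and fixed with -20 °C methanol, 10 min at 4 °C. Blocked in 5% BSA/PBST 1 h. Rabbit anti-Her2 (1:500) overnight at 4 °C, then HRP anti-rabbit (1:1000) 2 h at rt; chemiluminescence read. IC50 from three experiments in triplicate.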
On the technique in general: In an ELISA, binding on a coated surface is turned into a signal by an enzyme label.

The target in assay [7] is T1, Heat shock protein HSP90. The experiment in a line: Inhibition of Hsp90 in human MCF7 cells assessed as induction of ERalpha degradation after 36 hrs by Western blot analysis. It counts as cell-based. Put shortly:
as §2

Assay [8] is filed under the species Oryctolagus cuniculus. The experiment in a line: Inhibition of Hsp90-dependent luciferase refolding in rabbit reticulocyte at 100 uM after 20 mins.
The next assay has as its system SK-BR-3. Description: Antiproliferative activity against human SkBr3 cells ERalpha-negative and overexpressing Her2.
Assay [9] addresses T1, Heat shock protein HSP90. Description: Inhibition of Hsp90 in human MCF7 cells assessed as induction of Raf degradation after 36 hrs by Western blot analysis. It is filed as cell-based. In short, it runs like this: as §2
(In western blotting, separated proteins are transferred to a membrane and probed.)

Assay [10] addresses T1, Heat shock protein HSP90. The experiment in a line: Inhibition of Hsp90 in human MCF7 cells assessed as induction of Her2 degradation after 36 hrs by Western blot analysis. It is filed as cell-based.
For assay [11], the species on record is Oryctolagus cuniculus. The experiment in a line: Inhibition of Hsp90-dependent maturation and activation of heme-regulated eIF2-alpha kinase in heme-deficient rabbit reticulocyte lysate at 100 uM.
Assay [12] has as its target T1, Heat shock protein HSP90. The experiment in a line: Inhibition of Hsp90 in human MCF7 cells assessed as induction of actin degradation after 36 hrs by Western blot analysis. It is filed as cell-based. Put shortly:
as §2

For a further assay, the species on record is Bos taurus. The experiment in a line: Inhibition of ATPase activity of bovine Hsp70 at upto 400 uM. Put shortly: as §1
A short description of assay [13]: Inhibition of Hsp90 in cell based assay.

Active and inactive are the calls of the source. The rule behind the calls is not given here.

With `CC1(C)C=Cc2c(cc3occ(-c4ccc5c(c4)OCO5)c(=O)c3c2O)O1`, the outcome in assay [1] was inactive.
As for `COc1cc(OC)c2c(=O)c(-c3ccc4c(c3)OCO4)coc2c1`, the outcome in [1] was inactive.
The same measure, in the same setting: to `COc1cc(OC)c2c(OC)c(-c3ccc4c(c3)OCO4)c(=O)oc2c1` belongs “inactive”; to `COc1ccc(-c2c(O)c3c(OC)c4c(cc3oc2=O)OC(C)(C)C=C4)cc1`, “inactive”.
What is called IC50 is the concentration needed to halve the response being measured. In turn, `COC1=C2C[C@@H](C)C[C@H](OC)[C@H](O)[C@@H](C)/C=C(\C)[C@H](OC(N)=O)[C@@H](OC)/C=C\C=C(/C)C(=O)NC(=CC1=O)C2=O` (stereo in doubt) [GELDANAMYCIN] registered an Activity in assay [2] of 80%. In [1], this compound showed an IC50 of less than 0.1 µM.
In the case of `CC(C)=CCc1c(O)cc2occ(-c3ccc4c(c3)OCO4)c(=O)c2c1O` [DERRUBONE], in assay [2], the Activity amounted to 46%. For the same compound, the result in the assay filed under Oryctolagus cuniculus [3], on Heat shock protein HSP90 [5], at Heat shock protein HSP90 [7], in the assay listed under Oryctolagus cuniculus [8], at Heat shock protein HSP90 [9] and at Heat shock protein HSP90 [10] was Active. Also, the outcome in the assay listed under Oryctolagus cuniculus [11] and at Heat shock protein HSP90 [12] was Active. In addition, the outcome (in assay [4]; in the assay listed under Bos taurus) was inactive. Also, the IC50 came to 9 µM with MCF7, 14 µM on Heat shock protein HSP90 [6], 12 µM in the assay on SK-BR-3 and 0.23 µM in assay [1].
Regarding `CO[C@@H]1[C@@H](OC(N)=O)[C@@H](O)[C@H](Oc2ccc3c(O)c(NC(=O)c4ccc(O)c(CC=C(C)C)c4)c(=O)oc3c2C)OC1(C)C` [NOVOBIOCIN], in [13], the concentration for half-maximal inhibition (IC50) is 500 µM.
Regarding `C[C@@H]1C[C@H]2O[C@@H]2C=C/C=C/C(=O)Cc2c(Cl)c(O)cc(O)c2C(=O)O1` [RADICICOL], the concentration for half-maximal inhibition (IC50) in assay [1] is less than 0.1 µM.
